# Experimental data: ChEMBL document CHEMBL1143182, “Design and synthesis of DPP-IV inhibitors lacking the electrophilic nitrile group” (Bioorg Med Chem, 2008)
# The source made the active and inactive calls. No cut-off for these calls is given here.
# Columns and labels:
# [1] = biological target: Dipeptidyl peptidase 4 (Rattus norvegicus, UniProt P14740); test: Inhibition of DPP4 in rat plasma by fluorescence assay; format: cell-free
# [2] = test system: Rattus norvegicus; test: Inhibition of DPP4 in Sprague-Dawley rat plasma at 3 mg/kg, po after 30 mins; format: functional; conditions: 0.5 h
# [3] = test system: Rattus norvegicus; test: Inhibition of DPP4 in Sprague-Dawley rat plasma at 3 mg/kg, po after 9 hrs; format: functional
# [4] = species on record: Rattus norvegicus; test: Reduction in plasma glucose level in Sprague-Dawley rat by oral glucose tolerance test; format: functional, organism-based
# Method in brief: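 Male SD rats (400–460 g) fasted at least 20 h, dosed orally with 0.1, 0.3 or 1 mg/kg in 0.5% methyl cellulose (vehicle control) at −30 min. Oral glucose 1 g/kg at 0 min. Tail-vein blood at −5, 5, 10, 15, 30, 60, 120 min; plasma glucose by glucose oxidase peroxidase dye method.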
# Sequence of Dipeptidyl peptidase 4 (P14740 whole entry): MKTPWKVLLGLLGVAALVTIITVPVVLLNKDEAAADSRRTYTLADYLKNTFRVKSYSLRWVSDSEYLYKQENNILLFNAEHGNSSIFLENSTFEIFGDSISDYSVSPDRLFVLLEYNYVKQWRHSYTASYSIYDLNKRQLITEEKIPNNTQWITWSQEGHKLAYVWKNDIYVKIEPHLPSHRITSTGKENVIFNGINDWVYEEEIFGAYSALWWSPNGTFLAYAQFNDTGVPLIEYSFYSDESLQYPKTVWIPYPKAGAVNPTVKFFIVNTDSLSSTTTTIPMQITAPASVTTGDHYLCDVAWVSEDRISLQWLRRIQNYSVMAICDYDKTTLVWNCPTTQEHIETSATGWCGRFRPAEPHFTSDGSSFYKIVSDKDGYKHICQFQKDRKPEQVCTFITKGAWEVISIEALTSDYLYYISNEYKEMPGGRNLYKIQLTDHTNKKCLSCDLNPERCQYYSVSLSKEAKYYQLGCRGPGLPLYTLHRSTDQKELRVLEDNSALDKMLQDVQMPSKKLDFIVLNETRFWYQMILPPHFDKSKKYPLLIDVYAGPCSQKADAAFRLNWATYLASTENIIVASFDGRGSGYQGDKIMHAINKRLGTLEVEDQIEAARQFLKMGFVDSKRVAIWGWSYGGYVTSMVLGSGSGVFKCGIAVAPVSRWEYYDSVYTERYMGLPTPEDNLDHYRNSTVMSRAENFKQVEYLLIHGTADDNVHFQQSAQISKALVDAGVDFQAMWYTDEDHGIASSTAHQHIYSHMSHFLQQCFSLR
SMILES,IC50 [1] [nM],inhibition in vivo at 3 mg/kg [2] [%],inhibition in vivo at 3 mg/kg [3] [%],Activity [4]
CC(C)c1nsc(N2CCN(C(=O)[C@@H]3CN[C@H](C(=O)N4CCCC4)C3)CC2)n1,190,85,43,–
Cc1ncc(N2CCN(C(=O)[C@@H]3CN[C@H](C(=O)N4CCCC4)C3)CC2)s1,340,–,–,–
Cc1nsc(N2CCN(C(=O)[C@@H]3CN[C@H](C(=O)N4CCCC4)C3)CC2)n1,58,84,53,–
O=C([C@@H]1CN[C@H](C(=O)N2CCCC2)C1)N1CCN(c2nc(-c3ccccc3)ns2)CC1,150,64,11,–
Cc1nc(N2CCN(C(=O)[C@@H]3CN[C@H](C(=O)N4CCCC4)C3)CC2)no1,960,–,–,–
Cc1nsc(N2CCCN(C(=O)[C@@H]3CN[C@H](C(=O)N4CCCC4)C3)CC2)n1,760,–,–,–
CCCc1nsc(N2CCN(C(=O)[C@@H]3CN[C@H](C(=O)N4CCCC4)C3)CC2)n1,110,81,48,–
Cc1nsc(N2CCN(C(=O)[C@H]3C[C@@H](C(=O)N4CCSC4)N[C@H]3C)CC2)n1,60,95,72,Active
Cc1cnc(N2CCN(C(=O)[C@@H]3CN[C@H](C(=O)N4CCCC4)C3)CC2)s1,320,–,–,–
Cc1nsc(C2CCN(C(=O)[C@@H]3CN[C@H](C(=O)N4CCCC4)C3)CC2)n1,450,–,–,–
Cc1nc(N2CCN(C(=O)[C@@H]3CN[C@H](C(=O)N4CCCC4)C3)CC2)sc1C,510,–,–,–
Cc1cc(N2CCN(C(=O)[C@@H]3CN[C@H](C(=O)N4CCCC4)C3)CC2)sn1,240,–,–,–
Cc1nsc(N2CCN(C(=O)[C@@H]3CN[C@H](C(=O)N4CCSC4)C3)CC2)n1,76,91,75,–
COCc1nsc(N2CCN(C(=O)[C@@H]3CN[C@H](C(=O)N4CCCC4)C3)CC2)n1,49,52,41,–
Cc1nsc(N2CCN(C(=O)[C@H]3C[C@@H](C(=O)N4CCCC4)N[C@H]3C)CC2)n1,69,89,74,–
O=C([C@@H]1CN[C@H](C(=O)N2CCCC2)C1)N1CCN(c2ncns2)CC1,45,85,56,–
CCc1nsc(N2CCN(C(=O)[C@@H]3CN[C@H](C(=O)N4CCCC4)C3)CC2)n1,120,80,47,–
O=C([C@@H]1CN[C@H](C(=O)N2CCCC2)C1)N1CCN(c2nc(C(F)(F)F)ns2)CC1,140,91,54,–
